Screens from PubChem BioAssay.
WT yeast gro inh = growth inhibition of WT yeast, mitochondrial fusion screen; mitochondrial fusion phenotypic screen, WT strain; inhibition, % at 10 µM; 190,000 compounds, 2.1% hits; AID 1362; in the data active = inhibition above about 58%; tested in S. cerevisiae
KCC2 mod = KCC2 (human) Cl- transport modulation | 190,000 compounds, 2.2% hits | KCC2 cells, thallium flux FluoZin-2 fluorescence | B-score of Tl+ flux slope (higher = more flux/activation; lower = inhibition) at 10 µM;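 active = thallium flux slope and its plate-corrected score both differing from the plate sample mean at a set confidence after two filtering rounds, in either direction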;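 also: slope of fluorescence scaled to starting intensity during 10 to 20 s after thallium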
NCF1 inh = inhibitors of human p47phox binding; P14598; p47phox/p22phox peptide binding, fluorescence polarization, 2 h; inhibition, % at 24.7 µM; 220,000 compounds, 0.53% hits; AID 1274;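 active = inhibition above about 30%, limit read from the data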;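 also: 0% = p47phox with labelled peptide and 100% = labelled peptide alone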
Target sequence (P14598 whole entry, looked up): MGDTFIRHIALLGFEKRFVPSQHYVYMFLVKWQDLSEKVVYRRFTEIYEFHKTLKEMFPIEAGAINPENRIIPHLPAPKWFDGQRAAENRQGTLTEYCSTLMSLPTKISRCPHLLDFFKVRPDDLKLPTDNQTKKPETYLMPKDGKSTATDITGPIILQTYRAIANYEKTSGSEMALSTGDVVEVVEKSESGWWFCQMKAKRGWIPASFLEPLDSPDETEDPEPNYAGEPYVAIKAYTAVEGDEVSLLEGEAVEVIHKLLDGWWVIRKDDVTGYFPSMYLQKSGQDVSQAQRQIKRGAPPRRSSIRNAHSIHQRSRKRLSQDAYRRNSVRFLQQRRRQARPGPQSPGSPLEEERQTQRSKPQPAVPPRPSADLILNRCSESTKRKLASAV
RBBP9 inhibitor = human RBBP9 hydrolase inhibition | 220,000 compounds, 0.2% hits | recombinant RBBP9, FP-Rh probe fluorescence polarization | AID 1515 | O75884 | inhibition, % at 7.94 µM;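 active = inhibition above the campaign mean of all tested compounds plus 3 SD, cut at about 14% in these data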;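 also: plate controls were DMSO wells with RBBP9 for no effect and wells lacking RBBP9 protein for full effect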
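system = RBBP9 protein | input = RBBP9 at 2.5 µM in dispensed solution, before mixing | measured by = fluorescence polarization (mP), excitation 525 nm, emission 598 nm | incubation = enzyme-compound preincubation 30 min, then probe labeling 45 min, 25 °C | buffer or medium = Tris-NaCl-Pluronic buffer, pH 8.0 | compound = single dose 7.94 µM | also added = FP-Rh probe, 375 nM dispensing solution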
14-3-3 Bad PPI = disrupts binding of bovine 14-3-3 zeta to phospho-Bad peptide | P63103 | TR-FRET 14-3-3zeta/Dy647-pBad peptide displacement, 1 h | inhibition, % at 21.7 µM | 220,000 compounds, 0.71% hits | AID 781;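 active = inhibition above about 70%, limit read from the data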;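 also: 0% = full 14-3-3 plus peptide FRET controls and 100% = background without 14-3-3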
ROMK primary = human ROMK K+ channel modulation, primary screen; Tet-inducible ROMK, thallium flux fluorescence; actives lie on both sides; B-score at 10 µM; 130,000 compounds, 2% hits; AID 1918;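 active = signal ratio slope over the read window, or its plate-corrected B-score, at least 3 SD from the plate mean, either direction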;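 also: B-score of the F/F0 ratio slope over 7 to 12 s after thallium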
Target sequence (P48048 whole entry, looked up): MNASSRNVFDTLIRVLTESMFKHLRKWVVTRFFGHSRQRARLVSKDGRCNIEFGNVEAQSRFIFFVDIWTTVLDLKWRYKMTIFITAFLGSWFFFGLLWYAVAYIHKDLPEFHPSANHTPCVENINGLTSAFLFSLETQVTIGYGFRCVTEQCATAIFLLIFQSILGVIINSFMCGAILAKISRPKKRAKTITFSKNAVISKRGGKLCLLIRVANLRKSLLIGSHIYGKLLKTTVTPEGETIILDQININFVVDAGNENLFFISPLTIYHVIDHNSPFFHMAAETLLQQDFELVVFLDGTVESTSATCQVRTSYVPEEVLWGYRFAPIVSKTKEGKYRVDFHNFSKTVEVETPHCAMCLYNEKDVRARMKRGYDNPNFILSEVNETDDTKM
ROMK retest = retested hit modulating human ROMK potassium channel; shares compounds with ROMK primary; ROMK thallium flux, fluorescence ratio; hits give low values; normalized thallium flux (F/F0 slope) at 10 µM; 3,000 compounds, 54% hits; AID 1917;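 active = Flux at 10 µM at least 3 SD below or above vehicle control mean in one or both replicates; inconclusive = no clear call, values can overlap the other calls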
* hit, by the source's call; i = inactive; ? = inconclusive; nt = no result shown. Hits are enriched below; roughly 5.8% of the tested compounds scored in any of these assays.

SMILES | WT yeast gro inh | KCC2 mod | NCF1 inh | RBBP9 inhibitor | 14-3-3 Bad PPI | ROMK primary | ROMK retest
COc1ccccc1-c1ccc(SCC(=O)NCc2ccc3c(c2)OCO3)nn1 | -24.3 | -1.51 | -1.9 | 0.5 | -4.3 | -2.08 | nt
CCC(=O)N(Cc1ccc(S(N)(=O)=O)cc1)C1CC(=O)N(c2ccccc2)C1=O (stereo not drawn) | -6.6 | 1.46 | -6.4 | -3.8 | 2.2 | 1.05 | nt
CN(c1ccccc1)S(=O)(=O)c1cccc(NC(=O)c2ccncc2)c1 | nt | -0.904 | -16.3 | 1.8 | -2.5 | nt | 0.0805
COc1ccc2c(c1)[nH]c1c(N3CCSCC3)ncnc12 | nt | -2.83 | 1.8 | 1.5 | 2.2 | nt | ?
COCCn1c(=NC(=O)CSCC(=O)Nc2cc(C)on2)sc2cc(C(=O)OC)ccc21 | -2.3 | -0.377 | 2.3 | 0.8 | 3.5 | -0.051 | 0.0791
O=C(COC(=O)CCc1c[nH]c2ccccc12)NCc1ccc2c(c1)OCO2 | -9.4 | -0.606 | 19.8 | 8.3 | -8.8 | 0.555 | nt
CCn1c(=O)c(C)nn2c3ccccc3nc12 | -20.5 | -0.702 | -4.4 | -1.1 | 37.2 | nt | 0.0725
CCC/C(O)=C1\C(=O)CC(C)(C)CC1=Nc1ccccc1O | -4.5 | -1.3 | -7.3 | -10.8 | -4.9 | -0.00362 | nt
COc1ccc(NC(=O)Nc2ccc(F)cc2)c(C)c1 | -1.1 | 0.528 | 26.6 | -5.2 | -7.7 | -2.07* | 0.0754
CN(C)c1ccc(/C=C/c2ccc3ccccc3[n+]2C)cc1 | 86.9 | -1.01 | -140.2 | -39.3 | -77.4 | nt | nt
Cc1ccc(C(=O)NNC(=S)Nc2cccc(Cl)c2Cl)cc1[N+](=O)[O-] | 8.2 | nt | -3.5 | -10.3 | -9.5 | 4.31* | 0.0906
c1ccc(CN2CCC(Nc3nc(-c4cccs4)nc4ccccc34)CC2)cc1 | 47.8 | -0.85 | -29.5 | -20.6 | -2.4 | -0.423 | nt
CCOc1ccccc1NC(=O)NCc1ccco1 | nt | 0.865 | -12.8 | -10.6 | -2.7 | nt | nt
CC(C)CN1C(=O)c2ccc(C(=O)Nc3c[nH]c(=O)[nH]c3=O)cc2C1=O | -8.9 | 0.0585 | -7.6 | 2.9 | -6.0 | -0.144 | nt
COc1ccc(OC)c(C2=NOC(C(=O)NCc3ccccn3)C2)c1 (stereo not drawn) | -14.2 | 0.42 | 3.4 | -3.9 | 1.1 | nt | 0.0759
CCN(c1ccccc1)S(=O)(=O)c1ccc(N)c(OC)c1 | -0.6 | -0.135 | 0.6 | 5.2 | -9.3 | 3.49* | 0.0814
CC1(C)C2C/C(=N\O)C(C)(/[N+]([O-])=C/c3cccc([N+](=O)[O-])c3)CC21 (stereo not drawn) | 12.4 | -0.419 | -8.4 | 2.9 | -10.3 | -0.0108 | nt
CCOCCCNC(=O)c1cc2sc(Cl)cc2n1CC | 12.8 | -0.00706 | 3.4 | 0.7 | 3.2 | 3.1* | 0.0815
Cc1cccc2sc(NS(C)(=O)=O)nc12 | -12.6 | 0.228 | -10.4 | 2.5 | 6.8 | -0.473 | nt
O=c1[nH]ncn1-c1ccc(Br)cc1 | 4.8 | 0.0242 | 2.2 | 0.9 | -4.2 | -0.429 | nt
Nc1c(C(=O)O)sc2nc(-c3ccccc3)cc(-c3ccccc3)c12 | nt | 0.416 | -22.1 | -2.1 | -4.6 | 0.719 | nt
Cc1cc2c(N=NC(=O)C3CC3c3ccccc3)c(O)[nH]c2cc1Br (stereo not drawn) | 35.7 | 0.942 | -13.4 | 0.9 | 1.3 | -0.0273 | nt
O=C1c2ccccc2C(=O)N1CCCCSc1nc2ccccc2c(=O)n1CCCN1CCOCC1 | 15.7 | -0.214 | -3.3 | -15.5 | -0.6 | -3* | 0.0536*
C/C(=N\NC(=O)C1COc2ccccc2O1)c1cc2ccccc2o1 (stereo not drawn) | 12.8 | 2.16 | 0.0 | -10.7 | 3.7 | -0.878 | nt
Cc1ccc(NNc2c(C)nc3ccccc3nc2=O)cc1 | -16.8 | -0.178 | -5.9 | -5.3 | -1.0 | 2.72* | 0.105*
SMILES | WT yeast gro inh | KCC2 mod | NCF1 inh | RBBP9 inhibitor | 14-3-3 Bad PPI | ROMK primary | ROMK retest
CN(NC(=O)/C=C/C(=O)O)c1ncc(C(F)(F)F)cc1Cl | -9.3 | 0.123 | 2.5 | 1.5 | -8.6 | 0.00263 | nt
Fc1ccc(-c2nn(-c3ccccc3)cc2CNCc2ccccc2)cc1 | 82.6 | -0.515 | -5.9 | -1.2 | -2.0 | -2.57* | 0.0467*
O=C(NCc1ccccn1)C1CC(c2ccccc2O)=NO1 (stereo not drawn) | -23.3 | -1.6 | 19.7 | -0.1 | -18.9 | 2.56* | 0.0877
CC1=NN(c2cccc(C(=O)O)c2)C(=O)/C1=C\C=C/c1ccccc1 | 9.4 | -3.26 | -16.4 | -2.7 | -2.4 | -8.31* | 0.0471*
CCOc1ccc(Cc2c(Cl)nc(SC)nc2N(C)C)cc1 | 57.7 | -1.07 | -2.3 | -4.4 | 2.8 | nt | nt
CC(=O)N/C(=C/c1ccc2c(c1)OCO2)C(=O)NCc1ccccc1 | -5.1 | nt | 1.4 | -7.4 | -6.6 | 0.286 | nt
Cc1ccc(OCC(=O)Nc2cccc(-c3nnc(-c4ccccc4)o3)c2)cc1 | 40.8 | -0.891 | -11.5 | -3.8 | -9.7 | nt | 0.0793
CC(=O)Oc1ccccc1C1OC(=O)c2ccccc2N1C(C)=O (stereo not drawn) | 0.1 | nt | -18.3 | -6.7 | 1.8 | 0.912 | 0.0867
[O-]/[N+](=C\c1ccncc1)c1ccccc1 | 1.6 | 0.47 | 5.9 | -6.0 | -17.1 | nt | 0.0825
N#Cc1cnn(-c2ccccc2)c1NC(=O)CN1CCN(c2ccccc2)CC1 | nt | 0.259 | -10.5 | -7.2 | -1.3 | nt | nt
O=S(=O)(NCc1ccccc1)NCc1ccccc1 | -13.8 | 0.266 | -2.3 | -3.4 | -2.2 | nt | 0.0834
COc1ccc(N2CCN(C(=S)NCc3ccccc3)CC2)cc1 | 6.5 | -0.286 | -12.8 | 3.9 | 5.1 | -0.105 | nt
COC(=O)c1ccccc1NC(=O)CC#N | -19.6 | 0.232 | -5.6 | -0.4 | -1.1 | nt | 0.073
COc1ccccc1Nc1nnc(SCC(=O)NC(=O)Nc2ccc3c(c2)OCCO3)s1 | -10.9 | 0.466 | -2.6 | -8.6 | -6.8 | -0.144 | nt
Cc1cccc(NC(=O)CSc2nnc(NC(=O)c3ccc(S(=O)(=O)N4CCOCC4)cc3)s2)c1C | 1.4 | -0.916 | -9.1 | 3.5 | 8.5 | 0.469 | 0.0879
CCOC(=O)c1c(NCc2ccccc2)n[nH]c1C | 3.4 | -0.779 | -6.6 | -7.2 | -9.2 | 0.142 | nt
CC1=NN(c2ccccc2)C(=O)/C1=C/C=C/C=C/N(C)C | 46.9 | -1.59 | -208.1 | -3.5 | -21.7 | -2.41* | 0.0653*
CCCCN(C(=O)c1cccc2c(=O)c(C)c(-c3ccccc3)oc12)c1ccccc1 | 78.0* | -1.32 | -12.9 | 0.3 | 11.2 | -3.7* | 0.0628*
COc1cccc(N2CC(O)=C(c3nc4ccccc4s3)C2=N)c1 | -13.2 | 1.02 | 4.4 | -7.0 | -9.6 | 3.31* | ?
O=C1Nc2ccccc2OCc2c1cccc2[N+](=O)[O-] | -6.2 | -0.87 | 4.0 | 7.0 | -2.6 | 3.49* | 0.104*
